Laboratory results: ChEMBL document CHEMBL5674868, “Cancer Cells Hijack PRC2 to Modify Multiple Cytokine Pathways” (PLoS One, 2015)
The source made the active and inactive calls. The calls are words filed in the database; no cut-off is given here.

How the values were obtained:
Assay type in all cases: cell-based
[1] = biological target: Histone-lysine N-methyltransferase EZH2 (Homo sapiens) (UniProt Q15910); assay: Inhibition of EZH2 in human A549 cells assessed as increase in TNF-alpha-induced IL-6 level for 24 hrs by ELISA
Sequence of Histone-lysine N-methyltransferase EZH2 (Homo sapiens) (Q15910 whole entry, looked up): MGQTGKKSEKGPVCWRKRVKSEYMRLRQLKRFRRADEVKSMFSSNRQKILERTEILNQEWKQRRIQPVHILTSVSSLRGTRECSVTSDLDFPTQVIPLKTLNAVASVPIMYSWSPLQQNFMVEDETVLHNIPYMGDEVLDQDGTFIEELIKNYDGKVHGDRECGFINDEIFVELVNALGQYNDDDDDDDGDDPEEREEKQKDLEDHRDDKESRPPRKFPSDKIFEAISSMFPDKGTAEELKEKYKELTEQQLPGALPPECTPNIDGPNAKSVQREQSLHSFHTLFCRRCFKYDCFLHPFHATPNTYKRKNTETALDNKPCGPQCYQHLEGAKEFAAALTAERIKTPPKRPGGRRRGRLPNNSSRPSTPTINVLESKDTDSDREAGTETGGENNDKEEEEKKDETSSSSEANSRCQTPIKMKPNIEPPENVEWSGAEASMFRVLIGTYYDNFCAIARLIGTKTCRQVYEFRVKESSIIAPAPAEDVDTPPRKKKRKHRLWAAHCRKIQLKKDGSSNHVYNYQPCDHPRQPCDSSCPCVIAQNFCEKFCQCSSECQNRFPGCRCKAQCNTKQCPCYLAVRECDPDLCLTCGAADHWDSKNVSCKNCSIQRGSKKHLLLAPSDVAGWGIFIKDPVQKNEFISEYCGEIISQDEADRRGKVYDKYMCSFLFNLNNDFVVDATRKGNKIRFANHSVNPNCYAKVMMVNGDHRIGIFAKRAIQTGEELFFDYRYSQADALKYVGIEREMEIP
In short: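 A549 cells were pretreated for two four-day cycles with 2 μM UNC1999 or with DMSO. They were seeded at 3×10^4/well, allowed to settle for 4 h, then given the indicated concentrations of IFNγ, IL1β, LPS or TNFα for 24 h. Secreted IL6, IL8 or CXCL10 in the supernatant was measured by ELISA in duplicate. n = 3; ANOVA followed by Fisher test.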

[2] = biological target: Histone-lysine N-methyltransferase EZH2 (Homo sapiens) (UniProt Q15910); assay: Inhibition of EZH2 in human A549 cells assessed as increase in LPS-induced CCL-5 level for 24 hrs by multiplexing laser bead assay
In short: (§1)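 A549 cells were pretreated with vehicle or UNC1999 over two four-day cycles at 2 μM. They were seeded at 3×10^4/well, rested for 4 h, then exposed for 24 h to no stimulus, 5 μg/ml E. coli LPS or 10 U/ml TNFα. Secreted cytokines in the supernatants were quantified by a 41-plex laser bead assay.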

[3] = biological target: Histone-lysine N-methyltransferase EZH2 (Homo sapiens) (UniProt Q15910); assay: Inhibition of EZH2 in human MCF7 cells assessed as increase in IFN-gamma-induced SUZ12-repressed ISGs mRNA level after 6 hrs by RT-PCR analysis
In short: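 Cells pretreated for two 4-day cycles with 2 µM GSK343 or UNC1999, then left unstimulated or given human IFNγ for 6 h. RNA reverse-transcribed and measured by quantitative PCR, normalized to β-actin. Three biological replicates per treatment group.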

[4] = biological target: Histone-lysine N-methyltransferase EZH2 (Homo sapiens) (UniProt Q15910); assay: Inhibition of EZH2 in human A549 cells assessed as decrease in H3K27me3 levels at 2 uM after 6 hrs by Western blot analysis
[5] = biological target: Histone-lysine N-methyltransferase EZH2 (Homo sapiens) (UniProt Q15910); assay: Inhibition of EZH2 in human A549 cells assessed as increase in LPS-induced PDGFA level for 24 hrs by multiplexing laser bead assay; in short: as §1
[6] = biological target: Histone-lysine N-methyltransferase EZH2 (Homo sapiens) (UniProt Q15910); assay: Inhibition of EZH2 in human A549 cells assessed as increase in TNF-alpha-induced CCL7 level for 24 hrs by multiplexing laser bead assay; in short: as §1
[7] = biological target: Histone-lysine N-methyltransferase EZH2 (Homo sapiens) (UniProt Q15910); assay: Inhibition of EZH2 in human HeLa cells assessed as decrease in H3K27me3 levels at 2 uM after 6 hrs by Western blot analysis
[8] = biological target: Histone-lysine N-methyltransferase EZH2 (Homo sapiens) (UniProt Q15910); assay: Inhibition of EZH2 in human HeLa cells assessed as effect on PITX2 mRNA level after 6 hrs by RT-PCR analysis in presence of IFN-gamma
In short: (§2)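 Cells were treated for two four-day cycles with 2 μM GSK343 or UNC1999, then left untreated or stimulated with human IFNγ for 6 h. mRNA was measured by reverse transcription quantitative PCR and normalized to β-actin. Three biological replicates were run per treatment group.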

[9] = biological target: Histone-lysine N-methyltransferase EZH2 (Homo sapiens) (UniProt Q15910); assay: Inhibition of EZH2 in human ASPC1 cells assessed as effect on PITX2 mRNA level after 6 hrs by RT-PCR analysis; in short: as §2
[10] = biological target: Histone-lysine N-methyltransferase EZH2 (Homo sapiens) (UniProt Q15910); assay: Inhibition of EZH2 in human MCF7 cells assessed as decrease in H3K27me3 levels at 2 uM after 6 hrs by Western blot analysis
[11] = biological target: Histone-lysine N-methyltransferase EZH2 (Homo sapiens) (UniProt Q15910); assay: Inhibition of EZH2 in human HeLa cells assessed as increase in IFN-gamma-induced SUZ12-repressed ISGs mRNA level after 6 hrs by RT-PCR analysis; in short: as §2
[12] = biological target: Histone-lysine N-methyltransferase EZH2 (Homo sapiens) (UniProt Q15910); assay: Inhibition of EZH2 in human A549 cells assessed as increase in TNF-alpha-induced CCL-5 level for 24 hrs by multiplexing laser bead assay; in short: as §1
[13] = biological target: Histone-lysine N-methyltransferase EZH2 (Homo sapiens) (UniProt Q15910); assay: Inhibition of EZH2 in human ASPC1 cells assessed as effect on IRF1 mRNA level after 6 hrs by RT-PCR analysis in presence of IFN-gamma; in short: as §2
[14] = biological target: Histone-lysine N-methyltransferase EZH2 (Homo sapiens) (UniProt Q15910); assay: Inhibition of EZH2 in human A549 cells assessed as increase in LPS-induced CSF-3 level for 24 hrs by multiplexing laser bead assay; in short: as §1
[15] = biological target: Histone-lysine N-methyltransferase EZH2 (Homo sapiens) (UniProt Q15910); assay: Inhibition of EZH2 in human AsPC1 cells assessed as decrease in H3K27me3 levels at 2 uM after 6 hrs by Western blot analysis
[16] = biological target: Histone-lysine N-methyltransferase EZH2 (Homo sapiens) (UniProt Q15910); assay: Inhibition of EZH2 in human A549 cells assessed as effect on PITX2 mRNA level after 6 hrs by RT-PCR analysis in presence of IFN-gamma; in short: as §2
[17] = biological target: Histone-lysine N-methyltransferase EZH2 (Homo sapiens) (UniProt Q15910); assay: Inhibition of EZH2 in human ASPC1 cells assessed as effect on PITX2 mRNA level after 6 hrs by RT-PCR analysis in presence of IFN-gamma; in short: as §2
[18] = biological target: Histone-lysine N-methyltransferase EZH2 (Homo sapiens) (UniProt Q15910); assay: Inhibition of EZH2 in human HeLa cells assessed as effect on IRF1 mRNA level after 6 hrs by RT-PCR analysis in presence of IFN-gamma; in short: as §2
[19] = biological target: Histone-lysine N-methyltransferase EZH2 (Homo sapiens) (UniProt Q15910); assay: Inhibition of EZH2 in human HeLa cells assessed as effect on IRF1 mRNA level after 6 hrs by RT-PCR analysis; in short: as §2
[20] = biological target: Histone-lysine N-methyltransferase EZH2 (Homo sapiens) (UniProt Q15910); assay: Inhibition of EZH2 in human ASPC1 cells assessed as effect on HPRT mRNA level after 6 hrs by RT-PCR analysis in presence of IFN-gamma; in short: as §2
[21] = biological target: Histone-lysine N-methyltransferase EZH2 (Homo sapiens) (UniProt Q15910); assay: Inhibition of EZH2 in human ASPC1 cells assessed as effect on HPRT mRNA level after 6 hrs by RT-PCR analysis; in short: as §2
[22] = biological target: Histone-lysine N-methyltransferase EZH2 (Homo sapiens) (UniProt Q15910); assay: Inhibition of EZH2 in human HeLa cells assessed as effect on HPRT mRNA level after 6 hrs by RT-PCR analysis in presence of IFN-gamma; in short: as §2
[23] = biological target: Histone-lysine N-methyltransferase EZH2 (Homo sapiens) (UniProt Q15910); assay: Inhibition of EZH2 in human ASPC1 cells assessed as increase in IFN-gamma-induced SUZ12-repressed ISGs mRNA level after 6 hrs by RT-PCR analysis; in short: as §2
[24] = biological target: Histone-lysine N-methyltransferase EZH2 (Homo sapiens) (UniProt Q15910); assay: Inhibition of EZH2 in human A549 cells assessed as increase in TNF-alpha-induced CXCL-1 level for 24 hrs by multiplexing laser bead assay; in short: as §1
[25] = biological target: Histone-lysine N-methyltransferase EZH2 (Homo sapiens) (UniProt Q15910); assay: Inhibition of EZH2 in human A549 cells assessed as effect on HPRT mRNA level after 6 hrs by RT-PCR analysis; in short: as §2
[26] = biological target: Histone-lysine N-methyltransferase EZH2 (Homo sapiens) (UniProt Q15910); assay: Inhibition of EZH2 in human A549 cells assessed as effect on IRF1 mRNA level after 6 hrs by RT-PCR analysis in presence of IFN-gamma; in short: as §2
[27] = biological target: Histone-lysine N-methyltransferase EZH2 (Homo sapiens) (UniProt Q15910); assay: Inhibition of EZH2 in human A549 cells assessed as increase in LPS-induced VEGF-A level for 24 hrs by multiplexing laser bead assay; in short: as §1

inhibition [1]: Active
inhibition [2]: Active
inhibition [3]: Active
inhibition [4]: Active
inhibition [5]: Active
inhibition [6]: Active
inhibition [7]: Active
inhibition [8]: inactive
inhibition [9]: inactive
inhibition [10]: Active
inhibition [11]: Active
inhibition [12]: Active
inhibition [13]: inactive
inhibition [14]: Active
inhibition [15]: Active
inhibition [16]: inactive
inhibition [17]: inactive
inhibition [18]: inactive
inhibition [19]: inactive
inhibition [20]: inactive
inhibition [21]: inactive
inhibition [22]: inactive
inhibition [23]: Active
inhibition [24]: Active
inhibition [25]: inactive
inhibition [26]: inactive
inhibition [27]: Active
Structure (SMILES): CCCc1cc(C)[nH]c(=O)c1CNC(=O)c1cc(-c2ccc(N3CCN(C(C)C)CC3)nc2)cc2c1cnn2C(C)C
